# The list is not random: actives were taken first. Their share in the collection is about 1.3%.
# PME-1 primary: blocks human protein phosphatase methylesterase 1; inhibition, % at 5.9 µM; hit rate 0.53% among 320,000; Q9Y570; recombinant PME-1, FP-Rh probe fluorescence polarization;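 active = inhibition above the campaign mean of all compounds plus 3 SD, cut at about 26% in these data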;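 note: competitive labeling of PME-1 active site by serine hydrolase directed probe; inhibitors block probe labeling so polarization falls and inhibition rises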
# RBBP9 inhibitor: blocks human serine hydrolase RBBP9; recombinant RBBP9, FP-Rh probe fluorescence polarization; inhibition, % at 7.94 µM; hit rate 0.2% among 220,000; O75884;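 active = inhibition above the campaign mean of all tested compounds plus 3 SD, cut at about 14% in these data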
# Target sequence (O75884 whole entry, looked up): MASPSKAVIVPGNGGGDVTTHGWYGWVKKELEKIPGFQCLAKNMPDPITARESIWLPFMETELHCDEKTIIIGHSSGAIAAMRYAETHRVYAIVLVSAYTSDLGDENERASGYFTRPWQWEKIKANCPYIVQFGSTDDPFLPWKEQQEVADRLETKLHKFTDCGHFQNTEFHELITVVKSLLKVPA
#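 Measured by – fluorescence polarization · Test system – RBBP9 protein · Input – 2.5 µM RBBP9 dispensing solution, before mixing · Measure – percent inhibition from mP, scaled between DMSO and no-protein wells · Benchmarks – DMSO-treated enzyme wells and wells lacking RBBP9 · Times – preincubation 30 min plus labeling 45 min at 25 °C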
# LYPLA2 counter: LYPLA2 (human) inhibition in PME1 counter-screen | recombinant LYPLA2, FP-Rh probe fluorescence polarization | inhibition, % at 5.9 µM | AID 2177 | hit rate 0.38% among 320,000 | O95372;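 active = inhibition above the screen-wide mean plus 3 SD, limit set per campaign, cut at about 26% in these data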
# Target sequence (O95372 whole entry, looked up): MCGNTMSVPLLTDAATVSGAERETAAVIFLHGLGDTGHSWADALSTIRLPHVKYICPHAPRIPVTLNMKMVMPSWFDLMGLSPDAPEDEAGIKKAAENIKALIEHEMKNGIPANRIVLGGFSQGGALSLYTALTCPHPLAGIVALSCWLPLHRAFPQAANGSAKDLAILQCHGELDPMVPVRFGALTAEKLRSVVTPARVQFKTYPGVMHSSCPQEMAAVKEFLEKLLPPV
# LYPLA1 inh: blocks human lysophospholipase 1, a PME1 counter-screen; recombinant LYPLA1, FP-Rh probe fluorescence polarization; inhibition, % at 5.9 µM; hit rate 0.16% among 320,000;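 active = inhibition above the mean of all tested compounds plus 3 SD, set per campaign, cut at about 14% in these data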;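 note: inhibitors block serine hydrolase probe labeling of LYPLA1 so polarization falls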
# Target sequence (O75608 whole entry, looked up): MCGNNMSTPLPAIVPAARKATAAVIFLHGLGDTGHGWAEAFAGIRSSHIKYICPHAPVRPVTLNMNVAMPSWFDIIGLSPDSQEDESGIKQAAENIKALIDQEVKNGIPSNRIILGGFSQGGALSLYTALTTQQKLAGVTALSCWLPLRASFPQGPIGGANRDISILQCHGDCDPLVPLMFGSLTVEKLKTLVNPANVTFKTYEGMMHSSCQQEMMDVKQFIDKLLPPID
# Fam108B counter: counter-screen for RBBP9 inhibitors: inhibitors of mouse Fam108B; recombinant Fam108B, FP-Rh probe fluorescence polarization; hit rate 0.33% among 300,000; inhibition, % at 9.51 µM;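 active = inhibition above the screen mean inhibition plus 3 SD, computed separately per campaign, cut at about 18% in these data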;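 note: inhibitors lower polarization as less probe binds the enzyme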
# PAD4 inh: PAD4 (human) enzyme inhibition; inhibition, % at 6.36 µM; hit rate 0.41% among 330,000; Q9UM07; AID 485272; recombinant PAD4, RCA probe fluorescence polarization;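 active = percent inhibition above a cutoff equal to the mean of all tested compounds plus 3 SD, cut at about 15% in these data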
# LYPLA2 conf: counter-screen for PME1 inhibitors: confirmation of human LYPLA2 inhibitors; shares compounds with LYPLA2 counter; recombinant LYPLA2, FP-Rh probe fluorescence polarization; inhibition, % at 5.9 µM; hit rate 72% among 1,100; AID 2232;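 active = mean inhibition across replicates above the hit cutoff set in the primary screen, cut at about 26% in these data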;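 note: blocked labeling of the enzyme by serine hydrolase FP-Rh probe lowers polarization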
# LYPLA2 gel ABPP: LYPLA2 (human) inhibition, late stage results; inhibition, % at 20 µM; rhLYPLA2 in mouse brain proteome, gel ABPP FP-Rh; shares compounds with LYPLA2 counter; hit rate 30% among 150; AID 652029;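 active = inhibition of LYPLA2 enzyme probe labeling above about 50%, limit read from the data; inactive = inhibition below that limit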;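 note: loss of FP-Rh probe labeling of the LYPLA2 gel band measured as band density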
# A number is an active result; n = inactive; x = no result given.
SMILES,PME-1 primary,RBBP9 inhibitor,LYPLA2 counter,LYPLA1 inh,Fam108B counter,PAD4 inh,LYPLA2 conf,others
CC(=O)c1c(C)[nH]c(C2=NNC(=NCc3ccccc3)SC2)c1C,n,n,n,n,n,n,x,
Cc1ncc([N+](=O)[O-])n1CC(=O)Nc1cccc(C(F)(F)F)c1,n,x,51,n,n,n,41,
COc1cc(C2C3CN(C)CC=C3C(C#N)=C(N)C2(C#N)C#N)ccc1OC(C)C (configuration not stated),n,n,n,n,n,n,x,
Cn1nnnc1Sc1ncnc2scc(-c3ccc(-c4ccccc4)cc3)c12,x,x,x,x,x,n,x,
O=C(COc1ccccc1[N+](=O)[O-])Nc1ccc(N2CCN(C(=O)c3cccs3)CC2)cc1,n,n,46,n,n,n,48,
S=C1NCCOCCOCCNC(=S)N2CCOCCOCCN1CCOCCOCC2,n,n,n,n,n,n,x,
C/C(=C\c1ccccc1)C1Nc2cccc3cccc(c23)N1,n,x,n,n,x,n,x,
CC(=O)c1cc(C#N)c(SCc2ccncc2)nc1C,n,n,n,n,n,n,x,
Cc1ccc(C(=O)N2CCCC(N3CCN(c4cccc(C(F)(F)F)c4)CC3)C2)s1 (configuration not stated),n,x,42,n,n,n,39,
COC/C=C/C1=CC2=CC(=O)C(C)(OC(=O)c3cnc4ccccc4n3)C(=O)C2=CN1Cc1ccccc1 (configuration not stated),n,x,n,n,n,n,x,
CC12CC3CC(C)(C1)CC(Nc1nc(N4CCOCC4)nc4ccccc14)(C3)C2,n,n,n,n,n,n,x,
O=C(CN1CCN(C/C=C/c2ccccc2)CC1)NCc1ccc(Cl)cc1,n,n,42,n,n,n,34,
O=C1CCCC(=O)N1c1ccc(N2CCN(c3ccc([N+](=O)[O-])cc3)CC2)c([N+](=O)[O-])c1,n,n,43,n,n,n,43,
Cc1ccc(C=NNC(=O)C(NC(=O)c2ccccc2)c2n[nH]c(=O)c3ccccc23)cc1 (configuration not stated),x,x,x,x,x,x,x,LYPLA2 gel ABPP=n
O=C(COc1ccc(Cl)cc1)N1CCN(Cc2ccc3c(c2)OCO3)CC1,n,x,34,n,n,n,29,
O=C(c1ccc(N2CCN(C(=O)c3ccc(F)c(F)c3)CC2)cc1)c1cccc(F)c1,n,x,32,n,n,n,33,
O=C(O)CN1C(=O)/C(=C\c2cccc(OCc3ccc(Cl)cc3)c2)SC1=S,n,x,28,n,n,n,27,
CC(CCc1ccccc1)NC(=O)CCNC(=O)Cn1ccc2ccccc2c1=O (configuration not stated),n,n,n,n,n,n,x,
CCn1cc(C(=O)N2CCCC(N3CCN(c4cccc(C(F)(F)F)c4)CC3)C2)cn1 (configuration not stated),n,x,32,n,n,n,n,
Cc1ncc([N+](=O)[O-])n1CC(=O)Nc1ccccc1F,n,x,28,n,n,n,27,
Cc1cnc(C(=O)N2CCCC(N3CCN(c4cccc(C(F)(F)F)c4)CC3)C2)cn1 (configuration not stated),n,x,26,n,n,n,n,
CN(CC(=O)Nc1ncn[nH]1)S(=O)(=O)c1ccc(Br)cc1,n,x,n,n,n,n,x,
O=C(CC1SC(N2CCOCC2)=NC1=O)Nc1cc([N+](=O)[O-])ccc1Cl (configuration not stated),n,n,n,n,n,n,x,
O=C(CCCC(=O)N1CCN(c2ccc([N+](=O)[O-])cc2)CC1)c1ccccc1,n,n,34,n,n,n,33,
O=C(CN1C(=O)S/C(=C\c2ccccc2)C1=O)NNC(=O)c1ccccc1O,n,n,n,n,n,n,x,
SMILES,PME-1 primary,RBBP9 inhibitor,LYPLA2 counter,LYPLA1 inh,Fam108B counter,PAD4 inh,LYPLA2 conf,others
O=C(NC1CCCCC1)C(=S)N1CCOCC1,n,n,n,n,n,n,x,
CN(Cc1ccc(-n2cccn2)cc1)Cc1nc(-c2cnccn2)no1,n,n,n,n,n,n,x,
O=C(COc1ccc(Br)cc1)NNC(=S)NC(=O)c1ccccc1[N+](=O)[O-],n,n,33,n,n,n,31,
O=C(Nc1ccc(N2CCN(C(=O)c3ccco3)CC2)cc1)c1ccc([N+](=O)[O-])cc1Cl,n,x,40,n,n,n,38,
Cc1ccc(S(=O)(=O)Nc2ccccc2-c2ccccc2NS(=O)(=O)c2ccc(C)cc2)cc1,n,n,n,n,n,n,x,
CCCCc1cc(=O)oc2cc(OCC(=O)Nc3cccnc3)c(Cl)cc12,n,x,28,n,n,n,n,
O=C(NNC(=O)c1ccccc1[N+](=O)[O-])c1ccc(NS(=O)(=O)c2cccs2)cc1,n,x,n,n,n,n,x,
COc1ccccc1NC(=O)Cn1ncc2c1-c1ccccc1OC2,n,n,n,n,n,n,x,
O=C(COc1ncnc2cc(Cl)ccc12)c1ccccc1,n,n,n,n,n,n,x,
Cc1cc(S(=O)(=O)N2CCCC(C(=O)Nc3ccc(C(=O)O)cc3)C2)ccc1Cl (configuration not stated),n,n,n,n,n,n,x,
Cc1nnsc1C(=O)N1CCCC(Nc2ccc(F)c(F)c2)C1 (configuration not stated),n,x,n,n,n,n,x,
C/C(=N\NC(=O)c1ccccc1[N+](=O)[O-])c1ccc(Br)s1,n,n,n,n,n,n,x,
COc1ccc(-c2cc(C3CCN(c4ccc(C(C)=O)cc4[N+](=O)[O-])CC3)[nH]n2)cc1,n,n,37,n,n,n,42,
CN(CC(=O)O/N=C(\N)c1ccccn1)S(=O)(=O)c1ccc(Br)cc1,n,n,40,n,n,n,n,
Cc1ccc(NC(=O)c2ccccc2N2C(=O)C3C4C=CC(C5CC45)C3C2=O)cc1C (configuration not stated),n,x,n,n,n,n,x,
CC(C)(C)N(Cc1ccccc1)C(=O)CCc1ccccc1,n,n,n,n,n,n,x,
CCn1c(=O)cc(OCC(=O)N2CCN(c3cccc(C(F)(F)F)c3)CC2)c2ccccc21,n,n,51,n,n,n,47,
COC(=O)c1ccc(N2CCC(c3cc(-c4ccc(OC)cc4)n[nH]3)CC2)c([N+](=O)[O-])c1,n,n,26,n,n,n,n,
O=C(Nc1ccc(N2CCN(C(=O)c3ccco3)CC2)cc1)c1ccccc1Br,n,x,34,n,n,n,30,
Nc1cc(Cl)ccc1Oc1ccc2ccccc2c1,n,n,28,n,n,n,n,
Fc1ccc2[nH]c3c(N4CCc5ccccc5C4)ncnc3c2c1,n,n,n,n,n,n,x,
Cc1ccccc1OCC(O)CN1CCN(CCN2C(=O)c3cccc4cccc(c34)C2=O)CC1 (configuration not stated),n,n,39,n,n,n,48,

# From PubChem
